# High-throughput results: PubChem BioAssay, several laboratories
# S1P3 agonist – human S1P3 receptor agonists, primary screen, cell-based, primary and confirmation, NFAT-BLA reporter | hit rate 0.1% among 60,000 | activation, % at 4.5 µM | S1P3 NFAT-BLA reporter cells, agonism, FRET ratio; relative to 1 µM S1P, basal subtracted | Sphingosine 1-phosphate receptor 3 (Homo sapiens), Q99500 | AID 373, 2006;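 active = activation above the screen-wide mean plus 3 SD, cut at about 4.5% in these data, passing the limit was not always enough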
#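 Assay system: CHO cells stably expressing human S1P3, Gα16 and NFAT-β-lactamase reporter. Timing: overnight plating, 4 h compound 37 °C, 2 h substrate RT. Signal: β-lactamase FRET emission ratio 460/535 nm. Measure: percent activation versus median 1 µM S1P response, basal-subtracted, per plate. Repeats: primary screen single test, confirmation screen in triplicate.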
# M1 agonist – M1 muscarinic receptor agonists, primary screen, CHO-M1 cells, Fluo-4 calcium, agonist mode. Muscarinic acetylcholine receptor M1. Fluo-4 calcium fluorescence; stronger effect = higher value. B-score at 10 µM. hit rate 3% among 64,000;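 active = fluorescence rise, raw or as B-score row- and column-corrected plate score, outside the 99.7% band of its plate's samples, either direction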
# S1P1 ag-PAM – S1P1 agonists and agonism potentiators, primary screen, cell-based, primary and confirmation screens, CRE-bla reporter | Sphingosine 1-phosphate receptor 1 (Homo sapiens), P21453 | S1P1 CRE-bla cells, forskolin, beta-lactamase FRET, potentiator mode; S1P1 agonist co-added at EC20, 2 nM; 100% = saturating reference agonist, 0% = basal | activation, % at 9.5 µM | hit rate 0.57% among 56,000 | AID 449, 2006;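 active = activation above a cutoff set at the mean activation of all tested compounds plus 3 SD, cut at about 54% in these data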;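 also: forskolin at 4 µM as EC80 and the EC20 agonist is SEW2871; 100% = SEW2871 at its EC100 plus forskolin at EC80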
# SF1 activator – activators of human SF-1, primary screen, cell-based, CHO-K1, Gal4-SF-1 LBD, luciferase luminescence | activation, % at 10 µM | hit rate 1.9% among 65,000 | Steroidogenic factor 1 (Homo sapiens), Q13285 | CHO-K1 Gal4-SF-1 LBD luciferase reporter; % increase over DMSO SF-1-specific signal;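 active = activation above the mean activation of all tested compounds plus 3 SD, cut at about 50% in these data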
#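 Assay system: CHO-K1 cells co-transfected with Gal4 DBD–human SF-1 LBD, 5xGal4 luciferase reporter / Input: 4,000 cells per well / Incubation: 20 h compound exposure at 37 °C after 1 h cell settling / Detection: SteadyLite luciferase luminescence / Control set: DMSO negative control and −SF1 background wells / Replication: one test per compound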
# M1 antag – antagonists of rat M1 muscarinic receptor; CHO-M1 cells, Fluo-4 calcium, ACh EC80 antagonist mode; stronger effect = lower value; hit rate 3.4% among 64,000; B-score at 10 µM; AID 628, 2007;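 active = calcium fluorescence response, raw or row-and-column corrected B-score, differing from the plate sample mean either way at a set confidence level, mostly lower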
# RORa activator – activators of orphan receptor RORA, primary screen, cell-based, luminescence | hit rate 1.5% among 65,000 | CHO-K1 Gal4-RORA LBD luciferase reporter; percent increase over mock-subtracted basal signal | activation, % at 10 µM | Nuclear receptor ROR-alpha (Homo sapiens), P35398;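 active = activation above the mean of all tested compounds plus 3 SD, cut at about 49% in these data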;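 also: 0% = DMSO-treated RORA cells and 100% = added signal equal to DMSO minus mock-transfected cells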
# M1 agonist conf – rat M1 muscarinic receptor agonists, confirmation, CHO-M1 cells, Fluo-4 calcium, duplicate retest | AID 1488, 2009 | hit rate 19% among 1,700 | Fluo-4 calcium fluorescence, agonist mode; actives lie on both sides | fluorescence change (max-min) at 10 µM | shares compounds with M1 agonist;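 active = fluorescence change differs from the solvent-only DMSO control mean at a set confidence level in both duplicate runs; inconclusive = differs from solvent-only control mean in just one of two runs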;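 also: an EC20 dose of acetylcholine follows compound addition during the same imaging run; raw fluorescence intensity difference in instrument units with no normalization to controls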
# M4 ag counter – agonist activity at rat M4 receptor, confirmation, counter-screen for M1 allosteric modulator project, cell-based, agonist mode; shares compounds with M1 agonist; CHO M4/Gqi5 cells, Fluo-4 calcium fluorescence; actives lie on both sides; fluorescence change (max-min) at 10 µM; hit rate 9% among 1,700; AID 1741, 2009;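 active = fluorescence change differing from the plate's solvent-only control wells at 99.7% confidence in both duplicates, whether higher or lower; inconclusive = differs from solvent controls in only one of two duplicates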
# Target sequence (P08485 whole entry, looked up): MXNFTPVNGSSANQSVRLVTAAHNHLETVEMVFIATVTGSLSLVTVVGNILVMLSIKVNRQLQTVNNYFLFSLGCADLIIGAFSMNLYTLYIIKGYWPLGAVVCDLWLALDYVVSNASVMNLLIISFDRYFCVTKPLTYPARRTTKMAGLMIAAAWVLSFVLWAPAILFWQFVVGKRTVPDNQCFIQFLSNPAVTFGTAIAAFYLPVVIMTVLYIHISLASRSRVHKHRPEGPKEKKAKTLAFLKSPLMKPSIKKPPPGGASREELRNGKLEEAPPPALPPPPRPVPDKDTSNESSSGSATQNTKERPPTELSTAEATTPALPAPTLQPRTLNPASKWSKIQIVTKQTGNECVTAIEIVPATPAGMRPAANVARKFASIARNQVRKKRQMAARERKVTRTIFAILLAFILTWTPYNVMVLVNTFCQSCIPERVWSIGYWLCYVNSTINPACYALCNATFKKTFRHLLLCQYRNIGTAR
# * hit, by the source's call; u = inconclusive; x = not tested or not shown. The list is not random: actives were taken first. Their share in the collection is about 8.8%.
SMILES,S1P3 agonist,M1 agonist,S1P1 ag-PAM,SF1 activator,M1 antag,RORa activator,M1 agonist conf,M4 ag counter
Cc1nn(C)c(C)c1CN(C)C(=O)c1cnn2c1NC(c1ccccc1)CC2C(F)(F)F (stereo not given),-1,-3.3*,-6,-11,-0.62,-18,-26*,u
CCOC(=O)C1=C2SCCN2C(=O)C(C#N)C1(C)C (stereo not given),x,3.5*,x,4,-0.19,14,-16,-14
COC(=O)C(Cc1cnc[nH]1)NC(=O)C1CCC(=O)N1 (stereo not given),1,-0.71,-19,0,0.37,2,x,x
CCCc1cc(=O)oc2cc3occ(C)c3cc12,-1,2.7*,x,-16,-1.1,6,-26,u
O=C(NCC1COc2ccccc2O1)C1CCCN(S(=O)(=O)c2cnc[nH]2)C1 (stereo not given),-1,0.13,1,8,-0.35,21,x,x
CCOc1cc(C(=O)CSc2nnc(CNc3ccc(Cl)cc3)o2)ccc1NC(=O)CC,-1,0.018,12,-56,0.16,-54,x,x
CCOC(=O)CNC(=O)CSc1nnc(-c2ccco2)n1N,-1,2.3*,-19,-14,1.2,-2,-27*,-89*
CC(=O)c1c(C)n(CC(=O)NCc2ccc3c(c2)OCO3)c2ccccc12,0,3.4*,18,-5,-0.49,-9,u,-37
Cc1ccc2c(c1)[nH]c1c(N3CCN(Cc4ccccc4)CC3)ncnc12,-2,3.9*,133*,-50,-3.1*,-23,-13,u
Cn1c(-c2ccccc2)cc2c3no[n+]([O-])c3ccc21,-2,0.18,38,-73,0.14,-66,x,x
O=C1C2ON(c3ccccc3)C(c3ccccn3)C2C(=O)N1c1ccc(Br)cc1 (stereo not given),-1,0.52,-12,-9,0.71,-3,x,x
CCCCOCCCn1c(-c2ccco2)nc2nc3ccccc3nc21,0,4.2*,-5,0,-0.36,8,u,-43
O=C(Nc1ccncc1)c1ccc2c(c1)OCCO2,-1,-1.7,1,21,-0.53,38,x,x
Cc1ccc2cc3c(NC(=O)C(C)C)nn(C)c3nc2c1,0,0.12,-20,-22,0.093,3,x,x
O=C(Cn1nnc(-c2ccccc2)n1)OCc1csc(-c2ccccc2)n1,-1,14*,-5,19,-0.21,9,-27,-28
CCOC(=O)c1cc(NC(=O)c2c(C)noc2C)cc(C(=O)OCC)c1,0,-0.2,7,-15,-0.16,-19,x,x
Cc1ccc2nc(/C(C#N)=N/O)[nH]c2c1,0,3.6*,-24,10,1.2,-7,u,-33
O=C(Nc1ccc(Cl)cc1)NC1CCCC1Cc1ccco1 (stereo not given),-1,4.8*,10,6,-2.1*,-6,u,-38
Cc1ccc(C)c(N2CCN(C(=O)c3cc4ccccn4n3)CC2)c1,-1,31*,-21,-11,-0.77,-14,55,10
CCOC(=O)C1=C(C)OC(N)=C(C#N)C1c1c(C)nn(-c2ccc(C)cc2)c1Cl (stereo not given),x,3.4*,x,8,0.14,-10,1,-13
Cc1ccc2[nH]c(=O)c(CN(CCc3ccccc3)C(=O)N3CCOCC3)cc2c1,-2,14*,8,2,-0.34,9,-7.9,u
COc1ccccc1C1C=C(c2ccc(Cl)cc2)Nc2nc(NS(C)(=O)=O)nn21 (stereo not given),1,54*,8,-17,1,-6,88*,62
CN1CCC2(CC1)C1CN(C)CC=C1C(C#N)=C(N)C2(C#N)C#N (stereo not given),-1,34*,14,-2,0.41,-11,215*,160*
CCOc1ccc2[nH]c(=O)c(CN(CC3CCCN3CC)C(=O)NCc3ccccc3)cc2c1 (stereo not given),-1,-0.01,8,5,-0.062,9,x,x
CC(C)NC(=O)c1ccc2c(c1)N(CC(=O)N1CCOCC1)C(=O)C(C)(C)O2,0,0.23,7,-4,-0.93,-2,x,x
SMILES,S1P3 agonist,M1 agonist,S1P1 ag-PAM,SF1 activator,M1 antag,RORa activator,M1 agonist conf,M4 ag counter
Cc1nc(N2CCN(C(=O)c3ccc(Cl)cc3)CC2)c(C#N)c2c1COC(C)(C)C2,-4,2.3,11,-10,-0.24,-2,x,x
Fc1ccc(-c2nc3nc4ccccc4nc3n2Cc2ccco2)cc1,-1,0.17,30,37,0.037,45,x,x
CC(C)OC(=O)c1c2nc3ccccc3nc2n2c1[nH]c(=O)c1ccccc12,-2,7.9*,8,-8,0.4,27,73*,113
COc1ccc(CC(C(=O)Nc2cc(C)ccc2C)/C(N)=N/O)cc1 (stereo not given),0,2.4*,-9,2,-0.4,-16,u,-49
Cc1cccc(N=c2oc3cc(O)ccc3cc2C(N)=O)c1,2,5.4*,-105,39,-0.033,35,24,10
Cc1ccc(NC(=O)CCSc2nnnn2-c2ccc3c(c2)OCO3)cc1C,-1,-2.7*,18,-6,-0.17,14,-5.8,-19
CCN(CCCNC(=O)c1[nH]c(C)c(C(C)=O)c1C)c1ccccc1,1,-1.8,7,4,-1.5,-13,x,x
Cc1ccc(OCC(=O)Nc2ccc(-c3nc4ncccc4o3)cc2)c(C)c1,0,3.3*,-5,5,-1.2,5,u,-49
NC(=O)CSc1nc2scc(-c3ccco3)c2c(=O)n1-c1ccccc1,-1,4.3*,-24,3,-1.4,-16,u,-55
O=C(CSc1nc2ccc(Cl)cc2[nH]1)NCc1ccco1,-1,3.1*,-9,3,-0.37,14,-25*,-74*
COc1ccccc1N1CCN(C/C=C/c2ccc(N(C)C)cc2)CC1,-1,0.053,-20,-3,-0.66,-4,x,x
